Unmarked numbers belong to inactive results. Inconclusive results are not listed. Active and inactive are the calls of the source.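 How the source made its calls, unless noted: active means viability at or below 27.92% in each of two runs, the all-compound median minus 4 SD; inconclusive means no clear call, values can overlap the other calls; inactive means the rest.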
Experiments:
[1] = S. cerevisiae growth inhibition in permissive medium (OD615), pilot counter-assay for S. cerevisiae lifespan shortening project, permissive growth control (AID 705;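 active means growth inhibition above 25% in both replicates, a cutoff set 3 SD above the mean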); settings: OD615, 24 h, at 10 µM, hits give high values
Method in brief: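 Timing: 24 h exposure, 30 °C / Material: Saccharomyces cerevisiae strain carrying genetically modified DeaD replicative-lifespan system / Signal: OD at 615 nm / Compound: 10 µM single dose, 0.25% DMSO / Medium: SC raffinose/galactose permissive medium / Evaluation: reduction in yeast growth (OD615)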

[2] = S. cerevisiae growth inhibition in restrictive medium, OD615, pilot screen, restrictive growth control, yeast lifespan reduction project (AID 706;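 active means growth inhibition above a set limit, 3 SD over mean compound inhibition, in both replicates, cut at about 43% in these data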;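 further: modified DeaD lifespan yeast strain shifted to restrictive glucose medium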); settings: OD615, 48 h, at 10 µM, hits give high values
Method in brief: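 System: Engineered S. cerevisiae DeaD strain | Detection: OD615 | Buffer or medium: CSMM-D glucose medium | Doses: 10 µM compound, 0.25% DMSO | Timing: 4 h pre-growth plus 48 h compound exposure, 30 °C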

[3] = doxorubicin toxicity protection in MRP-1 cells – H69AR cells, CellTiter-Glo, duplicate, MRP-1 activator project, pilot screen (AID 807;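 active means viability increase at or above a cutoff of the median across tested compounds plus 3 SD, cut at about 8.5% in these data, passing the limit was not always enough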;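 further: compound pretreatment 18-22 h then 72 h combined with doxorubicin; 0% = doxorubicin alone and 100% = vehicle without doxorubicin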); settings: H69AR viability with doxorubicin, CellTiter-Glo luminescence; at 10 µM; hits give high values
[4] = viability of HCT116 without oncogenic beta-catenin – human colon tumor cells, pilot screen (AID 823;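 active means cell viability at or below a set limit in both duplicate runs, the limit being the all-compound median minus 4 SD, cut at about 23% in these data, passing the limit was not always enough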;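 further: 0% = wells killed by 20 µM Hyamine and 100% = untreated DMSO cell wells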); settings: HCT116 beta-catenin knockout viability, CellTiter-Glo, 60 h; at 10 µM; hits give low values
[5] = viability of PTEN-null HCT116 cells – cell-based, HCT116 clonal line, CellTiter-Glo, pilot screen (AID 824); settings: HCT116 PTEN-deleted viability, 60 h, at 10 µM, hits give low values;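 further: 0% = 20 µM Hyamine control and 100% = vehicle cell control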
[6] = RAM pathway blockade in budding yeast – dse1pr::URA3 reporter, 5-FOA selection, pilot screen (AID 869;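 active means inhibition over a set limit, the all-compound mean plus 3 SD, in both replicate runs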;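 further: 0% = DMSO wells with no growth and 100% = 10 µM 1-NA-PP1 with full growth; RAM network block rescues cells from 5-FOA so hits raise OD615 growth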); settings: S. cerevisiae dse1pr::URA3 5-FOA growth, OD615, 2 d; at 10 µM; hits give high values; strain carries analog-sensitive mutant Cbk1 kinase
[7] = RAM signaling pathway blockade in yeast – S. cerevisiae, Pdr1DBD-CYC8 efflux-inhibited sensitized strain, primary screen (AID 1298;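 active means RAM network inhibition above 8.4% in each of two replicates, 3 SD over the compound average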;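 further: 0% = DMSO untreated cells without growth and 100% = 10 µM 1-NA-PP1 full growth; higher means more yeast growth rescued from 5-FOA killing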); settings: S. cerevisiae cbk1-as DSE1-URA3 strain, 5-FOA growth OD615, 2 d; at 50 µM; hits give high values

SMILES	growth inhibition [1] [%]	growth inhibition [2] [%]	viability increase [3] [%]	viability [4]	viability [5] [%]	inhibition [6] [%]	RAM network inhibition [7] [%]
O=C(NCCN1C(=O)C2C3C=CC(C3)C2C1=O)NCc1ccccc1 (configuration not stated)	-14.8	3.81	-0.69	102%	99.8	1.61	1.83
CN1CCc2c(c3ccccc3n2Cc2ccccc2)C1	-5.23	-8.68	-5.7	57.9%	63.9	1.27	5.12
Cn1c(C(=O)NC2CCCCC2)cc2c(=O)n(C)c3ccccc3c21	-10.6	-6.48	-1.7	88%	73.8	1.46	4.6
CCCCSc1nnc(C)c(=O)[nH]1	-8.76	-12.2	-0.85	97.6%	102	1.26	7.32
COc1cccc(C2CC(c3ccc(C(C)C)cc3)n3nc(N)nc3N2)c1 (configuration not stated)	-2.39	3.09	0.91	97.1%	95.7	1.5	3.94
CCOC(=O)C1CCCCN1C(=O)CCc1c(C)nc2cc(-c3ccccc3)nn2c1C (configuration not stated)	4.13	-4.46	1.11	52.9%	78	1.38	-2.1
C=CCn1c(C(C)NC(=O)COC)nc2ccccc21 (configuration not stated)	-2.42	-4.71	-2.08	98.7%	96.2	0.935	3.54
N#CCCCSc1nnc(-c2ccc(Cl)cc2)n1-c1ccccc1	-4.58	9.62	-3.58	83%	93	1.34	4.2
Cn1c(NC(=O)c2cccs2)cc(=O)n(C)c1=O	7.14	0.885	-1.55	107%	95.5	0.13	-1.35
Cc1ccc(N2CC(c3nc4ccccc4n3C)CC2=O)cc1C (configuration not stated)	-4.58	-2.28	-1.22	103%	105	0.94	3.07
COc1ccc2nc(SCc3nc(N)nc(Nc4ccccc4)n3)[nH]c2c1	-8.8	15.4	0.65	67.7%	80.3	0.72	6.33
CSC1=NCCN1C(=O)Cc1ccc(F)cc1	-0.72	0.85	2.96	105%	103	0.725	4.04
c1ccc(OCc2nnc3sc(C4COc5ccccc5O4)nn23)cc1 (configuration not stated)	4.23	5.81	-1.91	99.4%	90	2.56	5.98
CC1(C)CC2CC(C)(CN2C(=O)c2cc(-c3ccccc3O)on2)C1 (configuration not stated)	-11.4	-4.57	-5.87	75.5%	61.9	2.44	6.15
CCS(=O)(=O)N1CCN(c2cccc(C)c2C)CC1	-12.4	-5.41	-1.48	97.5%	89.3	2.35	4.29
CCOC(=O)c1[nH]c2cc(OC)c(OC)cc2c1NC(=O)c1ccc2c(c1)OCO2	-7.63	-10.9	-1.41	102%	101	2.13	7.33
Cc1cc(C)cc(NC(=O)CSc2nnc(-c3ccccc3)n2N)c1	5.25	7.08	-3.11	98.1%	97.1	2.74	4.66
O=C(CNC(=O)c1cnccn1)Nc1ccc(F)c(F)c1F	-8.69	2.7	1.31	99.9%	92.8	2.68	7.87

SMILES	growth inhibition [1] [%]	growth inhibition [2] [%]	viability increase [3] [%]	viability [4]	viability [5] [%]	inhibition [6] [%]	RAM network inhibition [7] [%]
c1ccc2cc3[nH]c(CN4CCCCC4)nc3cc2c1	-19.8	-13.4	-2.94	95.9%	87.6	1.58	5.29
C=C(C)Cn1c(C2CC(=O)N(c3ccccc3F)C2)nc2ccccc21 (configuration not stated)	-9.62	-5.32	-2.5	100%	105	0.42	1.56
Cc1ccc(C2c3c(oc4ccc(C)cc4c3=O)C(=O)N2CCCN2CCOCC2)cc1 (configuration not stated)	-8.48	-3.63	-5.72	77.3%	84.1	0.99	-1.21
O=C(NO)c1ccc(C(=O)N(C2CCCCC2)C2CCCCC2)cc1	-0.05	5.84	-5.78	17.2% (active)	36.1	0.64	-1.08
COc1ccc(N=CC2=C(O)CC(C)(C)CC2=O)cc1	6.45	-2.8	-3.24	97.5%	101	0.71	1.73
CCOC(=O)C1C(=O)NC(SC)=C(C#N)C1c1ccccc1F (configuration not stated)	-2.39	-17	-2.97	90.8%	95.5	-1	-1.66
Cc1ccc(-c2n[nH]c(=S)n2C)cc1	-2.22	11.2	-1.46	97.5%	101	2.21	3.7
CC(CCc1ccccc1)NC(=O)C1CCN(c2nnc(-n3cccc3)s2)CC1 (configuration not stated)	-2.63	-7.45	-0.45	95.9%	88.5	4.55	4.94
CCC(C)NC(=O)CCCCCn1c(=O)[nH]c2cc(OC)c(OC)cc2c1=O (configuration not stated)	-18.5	-7.55	-2.36	88%	93	0.065	2.96
CCOC(=O)c1cnc2c(C)c(Cl)ccc2c1N1CCOCC1	-1.27	-2.46	-6.05	77%	81.3	0.755	3.29
O=C(CSc1ncnc2nc[nH]c12)N1CCOCC1	-15.7	-14.4	-0.96	86%	102	-0.435	2.34
COc1ccccc1S(=O)(=O)Cc1ccc(C(=O)NCCN(C)C)o1	-6.73	5	-0.73	106%	98.2	1.9	0.1
CCOC(=O)CSc1n[nH]c(-c2ccco2)n1	-16.1	-17	-1.01	93.8%	102	0.85	4.21
O=C(CSc1nc2sc3c(c2c(=O)n1-c1ccccc1)CCCC3)NCc1ccco1	-7.07	-5.03	-7.21	53.7%	53.8	3.98	6.12
CCOCCCNC(=O)Cc1cc(=O)[nH]c(=O)[nH]1	-20.6	-19.6	-0.42	99.2%	94.1	1.44	4.84
O=C(Cn1cc2c(n1)CCCC2)NCc1cccnc1	-1.72	-0.58	-0.86	102%	101	3.13	3.68
Cc1ccc(NC(=O)C2CCN(S(=O)(=O)c3cccc4cccnc34)CC2)nc1	2.12	-7.59	-2.71	88.1%	87.2	-0.475	3.26
Cc1ccc(S(=O)(=O)N2CCCC(C(=O)O)C2)s1 (configuration not stated)	-4.2	-4.86	1.27	97%	99.6	0.59	-1.67

Reference: PubChem BioAssay
